Screening data: PubChem BioAssay, several laboratories
Hits are enriched below; roughly 2.2% of the tested compounds scored in any of these assays.
RBBP9 inhibitor – inhibitors of human serine hydrolase RBBP9; AID 1515; 220,000 compounds, 0.2% hits; O75884; recombinant RBBP9, FP-Rh probe fluorescence polarization; inhibition, % at 7.94 µM;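 active = inhibition above the campaign mean of all tested compounds plus 3 SD, cut at about 14% in these data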
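Material: RBBP9 protein. Amount: RBBP9 at 2.5 µM in dispensed solution, before mixing. Schedule: 30 min then 45 min, 25 °C. Medium: Tris buffer pH 8.0, NaCl, Pluronic. Measured by: fluorescence polarization. Measure: percent inhibition from mP, scaled between DMSO and no-protein wells. Replication: one well per compound.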
EBV gp42 block – EBV gp42 inhibition; Q1HVG2; Fluorescence polarization binding assay, mP read-out; inhibition, % (tested at 21.74 µM); 220,000 compounds, 0.42% hits; AID 1085; in the data active = inhibition above about 50%
Target sequence (Q1HVG2 whole entry, looked up): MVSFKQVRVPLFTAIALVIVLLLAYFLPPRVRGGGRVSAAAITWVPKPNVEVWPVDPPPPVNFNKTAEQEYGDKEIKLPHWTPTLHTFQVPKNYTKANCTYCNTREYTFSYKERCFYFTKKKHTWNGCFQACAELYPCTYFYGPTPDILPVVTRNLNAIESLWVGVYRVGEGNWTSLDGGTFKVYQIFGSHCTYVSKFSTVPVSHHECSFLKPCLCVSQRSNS
Bim-Mcl-1 – inhibitors of Bim-Mcl-1 interaction, human | Q07820 | Bead-based flow cytometry, Bim peptide-Mcl-1 binding | inhibition, % at 10 µM | 190,000 compounds, 0.1% hits | AID 1009; in the data active = inhibition above about 40%
Target sequence (Q07820 whole entry, looked up): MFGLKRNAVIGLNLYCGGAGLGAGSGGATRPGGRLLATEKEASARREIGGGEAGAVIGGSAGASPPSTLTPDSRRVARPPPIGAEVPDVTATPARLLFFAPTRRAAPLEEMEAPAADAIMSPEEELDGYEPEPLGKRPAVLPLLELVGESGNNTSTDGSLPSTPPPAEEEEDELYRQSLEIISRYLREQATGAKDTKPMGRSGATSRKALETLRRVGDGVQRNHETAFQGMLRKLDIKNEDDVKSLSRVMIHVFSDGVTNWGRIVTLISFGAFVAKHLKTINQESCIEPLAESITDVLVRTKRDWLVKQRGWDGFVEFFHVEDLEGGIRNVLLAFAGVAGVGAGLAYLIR
MCL1 BIM primary – disrupts human MCL1 binding to BIM-BH3 peptide; Q07820; GST-MCL1 / FITC-Bim-BH3 fluorescence polarization; inhibition, % at 10.9 µM; 320,000 compounds, 0.68% hits;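 active = inhibition above the mean inhibition of all tested compounds plus 3 SD, set per campaign, cut at about 40% in these data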;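 also: higher means more loss of mP so more displacement of Bim peptide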
Mcl1-Noxa inh – disrupts binding of human Mcl-1 to Noxa peptide. TR-FRET Mcl-1/Noxa peptide binding, 2 h. inhibition, % at 21.7 µM. Q07820. 220,000 compounds, 1.5% hits;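 active = compounds that cut the protein-peptide binding signal by more than 50% relative to plate controls in a single-dose test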;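 also: His-tagged Mcl-1 with rhodamine Noxa BH3 peptide and terbium anti-His antibody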
Mcl1 Bid PPI – Mcl-1/Bid interaction inhibition | inhibition, % at 21.7 µM | Q07820 | 220,000 compounds, 0.97% hits | TR-FRET Mcl-1/Bid-Dy647 peptide binding, 1536-well;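 active = compounds that cut the binding signal by more than half at the single screening dose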;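 also: His-tagged Mcl-1 with europium anti-His antibody binding Bid BH3 peptide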
RBBP9 confirm – human RBBP9 inhibition, confirmation; shares compounds with RBBP9 inhibitor; recombinant RBBP9, FP-Rh probe fluorescence polarization; inhibition, % at 7.94 µM; 410 compounds, 36% hits; AID 1537;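 active = inhibition above the hit cutoff derived for the primary screen, cut at about 15% in these data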
A number is an active result; i = inactive; nt = no result given.

SMILES	RBBP9 inhibitor	EBV gp42 block	Bim-Mcl-1	MCL1 BIM primary	Mcl1-Noxa inh	Mcl1 Bid PPI	RBBP9 confirm
NC(=O)CC1Nc2cccc3cccc(c23)NC1=O (configuration not stated)	29	i	i	i	i	i	i
CSc1nc(Cl)cc(=O)[nH]1	15	i	nt	i	i	i	i
CCCOc1ccc(/C=N/NC(=O)CSc2ccccn2)cc1OC	17	i	nt	i	i	i	i
COc1ccc(-c2cc(C(=O)Nc3cc(Cl)ccc3O)no2)cc1	nt	nt	nt	i	nt	nt	nt
O=C(C[n+]1cc(-c2ccc(Cl)cc2)n2c1CCC2)N1c2ccccc2Sc2ccccc21	i	i	i	i	i	i	nt
CCN(CC(=O)Nc1c(F)cccc1F)C(=O)c1cccc(S(=O)(=O)NCc2ccccc2)c1	nt	nt	nt	i	nt	nt	nt
CCOc1cccc(CN2CCN(Cc3ccc(C)o3)C(CCO)C2)c1O (configuration not stated)	15	i	i	i	i	i	i
CS(=O)(=O)c1ccc(NC(=O)c2cccc(S(=O)(=O)N3CCN(Cc4ccccc4)CC3)c2)cc1	nt	nt	nt	i	nt	nt	nt
CC(=O)N(c1ccc2oc(=O)sc2c1)S(=O)(=O)c1ccccc1	17	i	i	i	i	i	i
O=c1c(C(c2ccc(Br)cc2)c2c(O)nc3n(c2=O)CCCS3)c(O)nc2n1CCCS2	i	i	nt	i	i	i	nt
CCOC(=O)c1nc2sc3c(c2c(=O)[nH]1)CCC(C)C3 (configuration not stated)	16	i	nt	i	i	i	i
Cc1sc(NC(=O)c2ccco2)c(C(Nc2ccccn2)c2ccccc2)c1C (configuration not stated)	21	i	i	i	i	i	i
O=C(Nc1ccc(N2CCCCC2)cc1)c1ccc([N+](=O)[O-])o1	nt	nt	nt	i	nt	nt	nt
COc1ccc(N/C=C2\CCc3ccccc3C2=O)cc1	18	i	i	i	i	i	i
C=CC1=C2C=C(C3CC3)N(C3CC3)C=C2C(=O)C(C)(OC(=O)c2ccco2)C1=O (configuration not stated)	nt	nt	nt	i	nt	nt	nt
COc1ccccc1N1CCN(C(=O)CCCN2C(=O)c3cccc4cccc(c34)C2=O)CC1	i	i	i	i	i	i	nt
CCCCN(C(=O)c1cc2ccccc2o1)c1c(N)n(CC(C)C)c(=O)[nH]c1=O	20	i	i	i	i	i	i
O=c1c(-c2ccco2)[n+]([O-])c2ccccc2n1OCc1ccccc1F	15	i	i	i	i	i	i
Cc1cccc2cc(CN(CCCN(C)C)C(=S)NCCc3ccccc3)c(=O)[nH]c12	17	i	i	i	i	i	27
O=C(CC1CC2CCC1C2)NC1CCCCCCC1 (configuration not stated)	nt	nt	nt	i	nt	nt	nt
O=C(O)c1ccc(/C=N\Nc2ccc(S(=O)(=O)N3CCOCC3)cc2[N+](=O)[O-])cc1	i	i	nt	i	i	i	nt
Cc1c(O)ccc(C(=O)CN2CCN(Cc3ccc4c(c3)OCO4)CC2)c1O	68	i	i	i	i	i	i
N#Cc1ncc(C(F)(F)F)cc1Sc1ccc(N)cc1	19	i	i	i	i	i	i
CC(C)=NOC(=O)c1c(C)noc1-c1snnc1C	18	i	nt	i	i	i	i
CC(=O)c1c(C(C)=O)c(C)n(-c2cccc3cccnc23)c1C	29	i	i	i	i	i	i
SMILES	RBBP9 inhibitor	EBV gp42 block	Bim-Mcl-1	MCL1 BIM primary	Mcl1-Noxa inh	Mcl1 Bid PPI	RBBP9 confirm
O=C(CN1CCNCC1)Nc1ccc(Oc2ccccc2)cc1	15	i	i	i	i	i	24
COc1ccc(-c2csc(NC(=O)CSc3nc(C)cs3)n2)cc1	i	i	i	i	i	i	nt
COc1cc(C2C(C(=O)OC(C)C)=C(C)Nc3[nH]c(=O)[nH]c(=O)c32)ccc1O (configuration not stated)	17	i	i	i	i	i	i
CCOc1ccc(N(C(C)C(=O)N2CCOCC2)S(C)(=O)=O)cc1 (configuration not stated)	nt	nt	nt	i	nt	nt	nt
O=C(/C=N/O)Nc1ccc2sc3ccccc3c2c1	53	i	nt	i	i	i	72
CCn1c(=O)c2sccc2n(Cc2ccc(C)cc2)c1=O	nt	nt	nt	i	nt	nt	nt
CC(C)CCOP(=O)(c1ccc(N(C)C)cc1)C(Nc1ccccc1)c1ccc(N(C)C)cc1 (configuration not stated)	i	i	nt	i	i	i	nt
CN(CC(=O)NCCc1ccccc1)S(=O)(=O)c1ccc(Br)cc1	15	i	i	i	i	i	i
CC(Cn1cnc2ccccc21)C(=O)O (configuration not stated)	15	i	i	i	i	i	i
O=c1c(O)c(-c2cc(O)c(O)c(O)c2)oc2cc(O)cc(O)c12	nt	nt	nt	i	nt	nt	nt
CC1(C)NC(=O)NC2(C)NC(=O)NC(C)(C)C12 (configuration not stated)	20	i	i	i	i	i	i
CCc1c(C)c(C#N)c2nc3ccccc3n2c1NCCOC	nt	nt	nt	i	nt	nt	nt
COc1cc(Cl)cc(/C=N/NC(N)=O)c1O	i	i	i	i	i	i	nt
CC1CCCN(C(=O)c2ccc(NS(=O)(=O)c3cccc([N+](=O)[O-])c3)cc2)C1 (configuration not stated)	nt	nt	nt	i	nt	nt	nt
COc1ccc(-c2[nH]c(-c3ccccc3)nc2SCC(=O)Nc2nccs2)cc1	26	i	i	i	i	i	i
O=C(CC1Nc2cccc3cccc(c23)NC1=O)Nc1ccccc1 (configuration not stated)	16	i	i	i	54	i	i
CCOc1ccc(S(=O)(=O)N(C(=O)c2ccco2)c2cc3sc(=O)oc3c3ccccc23)cc1	30	i	i	i	i	i	i
CC(=O)Nc1cccc(-c2csc(NCc3ccccc3)n2)c1	15	i	i	i	i	i	i
Cc1ccc2nc(Cl)c(C3CC(c4cccs4)=NN3C(=O)CCC(=O)O)cc2c1 (configuration not stated)	i	i	i	i	i	i	nt
CCOC(=O)c1ccc(CC(=O)c2ccc(O)cc2O)o1	i	i	i	i	i	i	nt
COc1ccccc1N(CC(O)CN1CCCCC1)S(=O)(=O)c1ccc(C)cc1 (configuration not stated)	nt	nt	nt	i	nt	nt	nt
CCOC(=O)N1CCN(C(=O)c2ccc3c(=O)n(Cc4ccc(OC)cc4)c(=S)[nH]c3c2)CC1	i	i	i	i	i	i	nt
COc1ccc(NC(=O)CSc2nc(N)c(C(=O)Nc3ccc(N(C)C)cc3)s2)cc1	i	i	i	i	i	i	nt
O=c1ccc2ccc(OCCOc3cccc(Cl)c3)cc2o1	nt	nt	nt	i	nt	nt	nt
Cc1cccc2c(N=O)c(O)[nH]c12	24	i	nt	i	55	i	53
Cc1ccc(C)n1-c1ccc(N2CCOCC2)c([N+](=O)[O-])c1	16	i	nt	i	i	i	i
Cc1ccc(C(=O)C[n+]2cc(-c3ccc(C)cc3)n3c2CCCCC3)cc1	21	i	i	i	i	i	i
